The source made the active and inactive calls. The calls are words filed in the database; no cut-off is given here.
Columns and labels:
[1] = test system: SH-SY5Y; test: Neuroprotective activity in human SH-SY5Y cells; type: functional, cell-based
In short: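 SH-SY5Y cells seeded at 2 × 10^5/mL in DMEM-F12 with 5% FBS; after 24 h medium replaced by supernatant of THP-1 cells stimulated 24 h with LPS + IFN-γ, or by medium containing 250 µM H2O2, with compound added at transfer. Cell death measured by LDH assay 72 h later; five independent experiments; randomized block ANOVA.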

[2] = test system: THP-1; test: Neuroprotective activity against LPS and IFN-gamma-stimulated neurotoxin production in human THP1 cell assessed as inhibition of THP1 cell secretion-induced toxicity to human SH-SY5Y cells after 72 hrs by MTT assay; type: functional, cell-based; conditions: for IC50: THP-1, 72 h
In short: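 THP-1 cells pretreated 15 min with compound, then stimulated with LPS (0.5 µg/mL) plus IFN-γ (150 U/mL) for 24 h. Cell-free supernatant transferred to SH-SY5Y cells plated 24 h earlier (2 × 10^5 cells/mL). After 72 h, SH-SY5Y viability read by MTT (0.5 mg/mL, 1 h, 37 °C, OD570) or by LDH release (OD490, relative to Triton X-100 lysis). IC50 estimated.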

[3] = test system: Rattus norvegicus; test: Antiinflammatory activity in Wistar albino rat sub-acute inflammatory model assessed as inhibition of formalin-induced paw edema at 20 mg/kg, po administered 1 hr prior to formalin challenge measured on day 1 relative to control; type: functional
In short: (§1)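 Male Wistar rats, 180–200 g, five per group, dosed orally 20 mg/kg daily for 7 consecutive days. Formalin (2%, 0.1 mL) injected subplantar into left hind paw under light ether 1 h after dosing, repeated on day 3. Paw volume measured plethysmographically on days 1 and 8; inhibition expressed relative to untreated controls.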

[4] = test system: Rattus norvegicus; test: Antiinflammatory activity in Wistar albino rat assessed as inhibition of turpentine oil-induced granuloma at 20 mg/kg, po qd for 7 days post turpentine oil challenge measured on day 8; type: functional
In short: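 In ether-anaesthetized male Wistar rats (five per group) a dorsal subcutaneous pouch is formed with 2 mL air, then 0.5 mL turpentine oil is injected. Oral dosing at 20 mg/kg starts 1 h before turpentine and continues 7 days. On day 8 the exudate is drawn by syringe and its volume recorded; % inhibition = (Vcontrol − Vtreated)/Vcontrol × 100.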

[5] = test system: Rattus norvegicus; test: Antiinflammatory activity in Wistar albino rat assessed as inhibition of formalin-induced paw edema at 20 mg/kg, po administered 1 hr prior to formalin challenge measured after 1 hr relative to control; type: functional
In short: (§2)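 Male Wistar rats, 180–200 g, groups of five; single oral dose 1 h before 2% formalin (0.1 mL) into subplantar left hind paw under light ether anaesthesia. Paw volume read by water plethysmometer at baseline and 1, 2, 3, 4 h; % inhibition = control (Vt−Vo) minus treated (Vt−Vo), over control, ×100. Means ± SEM; ANOVA with Student–Newman–Keuls.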

[6] = Acute toxicity in Wistar albino rat after 24 hrs; type: organism-based; conditions: in vivo, read-out: ALD50
In short: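 Male Wistar albino rats (180–200 g), fasted 24 h, groups of five; compound given orally in graded doses of 0.1–3.0 g/kg. Mortality recorded at each dose after 24 h to estimate approximate acute lethal dose (ALD50).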

[7] = test system: Rattus norvegicus; test: Antiinflammatory activity in Wistar albino rat assessed as inhibition of formalin-induced paw edema at 20 mg/kg, po administered 1 hr prior to formalin challenge measured after 3 hrs relative to control; type: functional; in short: as §2
[8] = test system: THP-1; test: Antiinflammatory activity in human THP1 cells assessed as reduction in LPS and IFN-gamma-induced MCP level after 24 hrs; type: functional, cell-based
In short: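 THP-1 cells (5 × 10^5 cells/mL, DMEM-F12 with 5% FBS) pretreated 15 min with compound or DMSO vehicle, then stimulated with 0.5 µg/mL LPS plus 150 U/mL IFN-γ. After 24 h, MCP-1 in cell-free medium measured by ELISA. IC50 estimated from concentration–response; randomized block ANOVA.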

[9] = test system: Rattus norvegicus; test: Antiinflammatory activity in po dosed Wistar albino rat assessed as inhibition of formalin-induced paw edema after 3 hrs relative to control; type: functional
[10] = target: T1, Prostaglandin G/H synthase 1 (Ovis aries) (UniProt P05979); test: Inhibition of ovine COX1 at 100 uM
T1 sequence (whole entry): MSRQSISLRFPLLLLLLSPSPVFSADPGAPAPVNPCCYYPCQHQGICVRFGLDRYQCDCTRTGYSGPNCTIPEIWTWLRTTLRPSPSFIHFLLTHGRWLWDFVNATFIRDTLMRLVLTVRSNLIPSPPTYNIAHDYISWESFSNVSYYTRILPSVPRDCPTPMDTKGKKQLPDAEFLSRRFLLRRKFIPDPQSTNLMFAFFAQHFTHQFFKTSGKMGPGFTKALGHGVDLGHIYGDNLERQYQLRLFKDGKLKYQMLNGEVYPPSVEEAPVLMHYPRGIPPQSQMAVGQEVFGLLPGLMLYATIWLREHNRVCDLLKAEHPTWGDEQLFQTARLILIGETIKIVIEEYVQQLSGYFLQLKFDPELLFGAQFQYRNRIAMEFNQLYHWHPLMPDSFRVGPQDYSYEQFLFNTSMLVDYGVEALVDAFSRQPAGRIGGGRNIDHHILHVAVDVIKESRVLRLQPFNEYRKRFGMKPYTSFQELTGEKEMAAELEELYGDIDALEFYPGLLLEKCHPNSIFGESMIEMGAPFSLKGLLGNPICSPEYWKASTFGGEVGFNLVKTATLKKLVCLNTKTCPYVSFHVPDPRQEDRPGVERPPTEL
In short: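 Screening kit with ovine COX-1 and human recombinant COX-2, run per manufacturer's protocol; percent inhibition of prostaglandin production measured for each isoform.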

[11] = test system: Rattus norvegicus; test: Antiinflammatory activity in Wistar albino rat sub-acute inflammatory model assessed as inhibition of formalin-induced paw edema at 20 mg/kg, po administered 1 hr prior to formalin challenge measured on day 8 relative to control; type: functional; in short: as §1
[12] = test system: Rattus norvegicus; test: Antiinflammatory activity in Wistar albino rat assessed as inhibition of formalin-induced paw edema at 20 mg/kg, po administered 1 hr prior to formalin challenge measured after 4 hrs relative to control; type: functional; in short: as §2

Structure (SMILES)	Activity [1]	Activity [2]	IC50 [2]	inhibition in vivo at 20 mg/kg [3]	inhibition in vivo at 20 mg/kg [4]	inhibition in vivo at 20 mg/kg [5]	LD50 at 24 h [6]	inhibition in vivo at 20 mg/kg [7]	IC50 [8]	ED50 [9]	inhibition [10]	inhibition in vivo at 20 mg/kg [11]	inhibition in vivo at 20 mg/kg [12]	IC50 ([8]; Homo sapiens, THP-1, 24 h, read-out: IC50)
N#Cc1cnn(-c2ccccc2)c1NC(=O)C(=O)Nc1c(C#N)cnn1-c1ccccc1	Active	Dose-dependent effect	10 µM	43%	48%	44%	> 300 mg/kg	50%	250 µM	17.5 mg/kg	11.2%	44%	58%	–
CC(NC(=O)C(=O)Nc1c(C#N)cnn1-c1ccccc1)c1ccccc1 (stereo not given)	inactive	–	6 µM	39%	51%	50%	> 300 mg/kg	46%	–	19.6 mg/kg	24.5%	38%	50%	150 µM
